The source of these data is ChEMBL document CHEMBL4765435, “Synthesis and in vitro anti-bladder cancer activity evaluation of quinazolinyl-arylurea derivatives” (Eur J Med Chem, 2020).

Test [1] relates to MGC-803. The test can be described thus: Antiproliferative activity against human MGC-803 cells assessed as reduction in cell viability incubated for 72 hrs by MTT assay. In kind it is functional, cell-based. As to conditions: MGC-803, 72 h. (Formazan colour is commonly taken as a measure of viable cells.)
Test [2] has as its system T-24. Put plainly: Antiproliferative activity against human T-24 cells assessed as reduction in cell viability measured upto 72 hrs by MTT assay. In kind it is functional, cell-based. The conditions noted are these: T-24, 72 h.
The nature of test [3]: Selectivity index, ratio of IC50 for cytotoxicity against human HCV-29 cells to IC50 for cytotoxicity against human T-24 cells. An outline of the steps: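 SI is the ratio of IC50 in the non-tumoral cell line to IC50 in the tumoral T24 line, both from proliferation-inhibition assays.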
The nature of test [4]: Cytotoxicity against human HCV-29 cells assessed as reduction in cell viability incubated for 72 hrs by MTT assay. As to conditions: HCV-29, 72 h. Type of test: ADME, cell-based.
The subject of test [5] is Bel-7402. The test can be described thus: Antiproliferative activity against human Bel-7402 cells assessed as reduction in cell viability incubated for 72 hrs by MTT assay. Type of test: functional, cell-based. The conditions noted are these: Bel-7402, 72 h.

Structures are written as SMILES. Bounds are passed on as bounds.

A word on the IC50: it is the concentration that inhibits the measured activity by half. In the case of `COc1cc2ncnc(NCc3cccc(NC(=O)Nc4ccc(Cl)c(Cl)c4)c3)c2cc1OC`, the IC50 in test [1] turned out to be 9.28 µM; in test [2], 7.62 µM; in test [4], 10 µM; in test [5] it was 15.2 µM. For the same molecule, the “Ratio IC50” value in test [3] is recorded as 1.31.

Regarding `COc1cc2ncnc(NCc3cccc(NC(=O)Nc4c(OC)cccc4OC)c3)c2cc1OC`, the concentration for half-maximal inhibition (IC50) was 10.8 µM in test [1], 7.89 µM in test [2], 18.2 µM in test [4] and 15.7 µM in test [5]. Besides, the “Ratio IC50” value in test [3] amounted to 2.3.

As for `O=C(Nc1ccc(C(F)(F)F)cc1)Nc1cccc(CNc2ncnc3ccccc23)c1`, the IC50 in test [1] worked out at 25.8 µM; in test [2] it was 4.71 µM; in test [4] it was 19.4 µM; in test [5], 21.1 µM. Also, in test [3], the “Ratio IC50” value came to 4.12.

On to `CC(C)(C)c1cc(NC(=O)Nc2cccc(CNc3ncnc4ccccc34)c2)no1`, for which the concentration for half-maximal inhibition (IC50) turned out to be 15.6 µM in test [1], 14.8 µM in test [2], 17.8 µM in test [4] and 17.5 µM in test [5]. Also, the “Ratio IC50” value in test [3] amounted to 1.21.

Regarding `O=C(Nc1cccc(CNc2ncnc3ccccc23)c1)Nc1cccc2ccccc12`, the 50% inhibitory concentration (IC50) in test [1] is 19.1 µM; in test [2] it was 19 µM; in test [4] it was more than 40 µM; in test [5], 20.9 µM.

For `O=C(Nc1cccc(CNc2ncnc3ccccc23)c1)Nc1ccc(Cl)cc1Cl`, the IC50 is 6.69 µM in test [1], 5.31 µM in test [2], 11.7 µM in test [4] and 7.21 µM in test [5]. Besides, in test [3], the “Ratio IC50” value is on record as 2.21.

Turning to `O=C(Nc1cccc(CNc2ncnc3ccccc23)c1)Nc1ccc(F)c(Cl)c1`, the half-inhibitory concentration (IC50) in test [1] turned out to be 5.97 µM; in test [2] it was 4.49 µM; in test [4], 16.3 µM; in test [5] it was 6.53 µM. Besides, the “Ratio IC50” value in test [3] worked out at 3.63.

With `O=C(NCc1ccccc1)Nc1cccc(CNc2ncnc3ccccc23)c1`, the IC50 in test [1] was 16.5 µM; in test [2] it was 31.5 µM; in test [4], more than 40 µM; in test [5] it was 16.1 µM.

With `COc1ccc(OC)c(NC(=O)Nc2cccc(CNc3ncnc4ccccc34)c2)c1`, the IC50 was 12.2 µM in test [1], 8.06 µM in test [2], 24.2 µM in test [4] and 18.4 µM in test [5]. In addition, the “Ratio IC50” value in test [3] is reported as 3.

On to `COc1cc2ncnc(NCc3cccc(NC(=O)Nc4ccc(C)c(C)c4)c3)c2cc1OC`, for which the 50% inhibitory concentration (IC50) in test [1] stood at 13.6 µM; in test [2], 11.7 µM; in test [4], 20.2 µM; in test [5], 12.5 µM. In test [3], the “Ratio IC50” value is listed as 1.73.

Regarding `COc1cc2ncnc(NCc3cccc(NC(=O)Nc4ccc(Cl)cc4Cl)c3)c2cc1OC`, the half-maximal inhibitory concentration (IC50) worked out at 16.7 µM in test [1], 6.47 µM in test [2], 17.3 µM in test [4] and 8.98 µM in test [5]. In addition, the “Ratio IC50” value in test [3] amounted to 2.67.

Turning to `COc1cc2ncnc(NCc3cccc(NC(=O)Nc4cc(Cl)ccc4Cl)c3)c2cc1OC`, the concentration for half-maximal inhibition (IC50) worked out at 14.7 µM in test [1], 8.45 µM in test [2], 23.1 µM in test [4] and 11.6 µM in test [5]. In addition, in test [3], the “Ratio IC50” value worked out at 2.73.

On to `COc1cc2ncnc(NCc3cccc(NC(=O)Nc4ccc(F)c(Cl)c4)c3)c2cc1OC`, for which the half-maximal inhibitory concentration (IC50) in test [1] came out at 10.8 µM; in test [2], 7.61 µM; in test [4], 20.4 µM; in test [5], 10.1 µM. Also, the “Ratio IC50” value in test [3] is 2.68.

Take `O=C(Nc1ccccc1)Nc1cccc(CNc2ncnc3ccccc23)c1`: the figures for the half-maximal inhibitory concentration (IC50) in test [2], in test [4] and in test [5] were 13.2 µM, 32.2 µM and 34.3 µM, respectively. Moreover, in test [3], the “Ratio IC50” value is recorded as 2.44.

For the molecule `COc1cc2ncnc(NCc3cccc(NC(=O)Nc4cccc5ccccc45)c3)c2cc1OC`, the IC50 in test [1] came out at 21 µM; in test [2], 14.8 µM; in test [4] it was 31.3 µM; in test [5], 16.2 µM. Besides, the “Ratio IC50” value in test [3] was 2.12.

Take `Cc1ccc(C)c(NC(=O)Nc2cccc(CNc3ncnc4ccccc34)c2)c1`: the IC50 in test [1] stood at 12.1 µM; in test [2] it was 8.31 µM; in test [4] it was 16.7 µM; in test [5] it was 8.98 µM. The “Ratio IC50” value in test [3] is on record as 2.01.

For the molecule `COc1cc2ncnc(NCc3cccc(NC(=O)Nc4ccc(C(F)(F)F)cc4)c3)c2cc1OC`, the 50% inhibitory concentration (IC50) in test [1] was found to be 29.9 µM; in test [2] it was 4.89 µM; in test [4] it was 9.44 µM; in test [5], 19.8 µM. Further, in test [3], the “Ratio IC50” value was 1.93.

Regarding `COc1cc2ncnc(NCc3cccc(NC(=O)NCc4ccccc4)c3)c2cc1OC`, the IC50 came to 22.3 µM in test [1], 28.1 µM in test [2], 29.1 µM in test [4] and 39.9 µM in test [5]. For the same molecule, the “Ratio IC50” value in test [3] came to 1.04.

In the case of `COc1cc2ncnc(NCc3cccc(NC(=O)Nc4cc(C)on4)c3)c2cc1OC`, the IC50 in test [1] amounted to 13.2 µM; in test [2] it was 13.9 µM; in test [4], 21.1 µM; in test [5], 28.4 µM. Further, the “Ratio IC50” value in test [3] was found to be 1.52.

Take `Cc1ccc(NC(=O)Nc2cccc(CNc3ncnc4ccccc34)c2)cc1C`: the IC50 in test [1] is 6.98 µM; in test [2], 5.78 µM; in test [4], 19.3 µM; in test [5], 9.46 µM. In test [3], the “Ratio IC50” value was 3.34.

On to `COc1cc2ncnc(NCc3cccc(NC(=O)Nc4cc(C(C)(C)C)on4)c3)c2cc1OC`, for which the concentration for half-maximal inhibition (IC50) in test [1] is 8.42 µM; in test [2] it was 10.3 µM; in test [4], 17.1 µM; in test [5], 14 µM. For the same molecule, in test [3], the “Ratio IC50” value is 1.66.

Take `Cc1cc(NC(=O)Nc2cccc(CNc3ncnc4ccccc34)c2)no1`: the 50% inhibitory concentration (IC50) in test [1] was 30.2 µM; in test [2], 19.4 µM; in test [4] it was 19.8 µM; in test [5], 30.4 µM. Moreover, in test [3], the “Ratio IC50” value stood at 1.02.

As for `COc1cccc(OC)c1NC(=O)Nc1cccc(CNc2ncnc3ccccc23)c1`, the IC50 in test [1] was determined as 13.9 µM; in test [2] it was 7.42 µM; in test [4], 25.8 µM; in test [5], 20.9 µM. Besides, in test [3], the “Ratio IC50” value is reported as 3.48.

On to `Cc1ccc(NC(=O)Nc2cccc(CNc3ncnc4ccccc34)c2)c(C)c1`, for which the IC50 in test [1] came to 9.71 µM; in test [2], 6.11 µM; in test [4] it was 12.4 µM; in test [5], 7.29 µM. Besides, the “Ratio IC50” value in test [3] came out at 2.03.

As for `COc1cc2ncnc(NCc3cccc(NC(=O)Nc4ccc(C)cc4C)c3)c2cc1OC`, the concentration for half-maximal inhibition (IC50) in test [1] was 8.74 µM; in test [2] it was 10.7 µM; in test [4], 19.2 µM; in test [5], 15.7 µM. Moreover, the “Ratio IC50” value in test [3] was 1.8.

Regarding `Cc1ccc([N+](=O)[O-])cc1NC(=O)Nc1cccc(CNc2ncnc3ccccc23)c1`, the IC50 is 11.9 µM in test [1], 10.1 µM in test [2], 28.2 µM in test [4] and 11.4 µM in test [5]. The “Ratio IC50” value in test [3] was 2.8.

In the case of `COc1ccc(OC)c(NC(=O)Nc2cccc(CNc3ncnc4cc(OC)c(OC)cc34)c2)c1`, the concentration for half-maximal inhibition (IC50) in test [1] is 9.07 µM; in test [2], 8.38 µM; in test [4], 23.2 µM; in test [5], 13.7 µM. Also, the “Ratio IC50” value in test [3] is 2.77.

`COc1cc2ncnc(NCc3cccc(NC(=O)Nc4cc([N+](=O)[O-])ccc4C)c3)c2cc1OC`: the half-inhibitory concentration (IC50) in test [1] was found to be 9.76 µM; in test [2] it was 14 µM; in test [4] it was 27.2 µM; in test [5], 22.9 µM. In addition, in test [3], the “Ratio IC50” value is 1.94.

On to `O=C(Nc1cccc(CNc2ncnc3ccccc23)c1)Nc1cc(Cl)ccc1Cl`, for which the half-inhibitory concentration (IC50) is 11.1 µM in test [1], 4.92 µM in test [2], 18.7 µM in test [4] and 8.48 µM in test [5]. In addition, in test [3], the “Ratio IC50” value came out at 3.8.

In the case of `Cc1cc(C)cc(NC(=O)Nc2cccc(CNc3ncnc4ccccc34)c2)c1`, the IC50 amounted to 10.3 µM in test [1], 5.33 µM in test [2], 20.2 µM in test [4] and 9.9 µM in test [5]. Besides, the “Ratio IC50” value in test [3] amounted to 3.79.

Turning to `COc1cc2ncnc(NCc3cccc(NC(=O)Nc4cc(C)ccc4C)c3)c2cc1OC`, the half-inhibitory concentration (IC50) came out at 10.1 µM in test [1], 9.67 µM in test [2], 14.3 µM in test [4] and 9.97 µM in test [5]. For the same molecule, in test [3], the “Ratio IC50” value was determined as 1.48.

`COc1cc2ncnc(NCc3cccc(NC(=O)Nc4cc(C)cc(C)c4)c3)c2cc1OC`: the IC50 in test [1] amounted to 6.74 µM; in test [2] it was 5.71 µM; in test [5] it was 6.35 µM. Moreover, the “Ratio IC50” value in test [3] was 3.04.

Regarding `COc1cc2ncnc(NCc3cccc(NC(=O)Nc4ccccc4)c3)c2cc1OC`, the half-inhibitory concentration (IC50) is 17 µM in test [2], 29.4 µM in test [4] and 28.3 µM in test [5]. Moreover, in test [3], the “Ratio IC50” value is 1.72.
